# In PubChem BioAssay AID504383 (The Scripps Research Institute Molecular Screening Center, 2011):
# About 1,200 (48%) of roughly 2,500 compounds were called active.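 The calls were made as follows: active = mean activation above the low control average plus 3 SD, as set in the primary screen (cut at about 12% in these data); inactive = the rest.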 So high a share suggests a set chosen from earlier hits. The list shows a part of the results.
# Target: Troponin I, cardiac muscle (Homo sapiens) + Troponin T, cardiac muscle (Homo sapiens) + Troponin C, slow skeletal and cardiac muscles (Homo sapiens) (UniProt P19429+P45379+P63316)
# Assay: calcium sensitizers of cardiac thin filaments – biochemical, IANBD-TnC fluorescence, triplicate, confirmation (AID 504383);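 also: 0% = DMSO at 0.472 mM calcium and 100% = DMSO at 2.9 mM calcium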
# Details: IANBD-labeled cardiac RTF, Ca2+ sensitivity fluorescence; at 7.2 µM; active compounds read high; scaled from EC20 to saturating calcium; tested at EC20 calcium, 0.472 mM
# How it was run: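 material = labelled regulated thin filaments | probe or stimulus = Ca2+ 0.472 mM, EC20 level | dosing = single nominal compound dose of 7.2 µM | schedule = 15 min at 25 °C | signal = fluorescence intensity of labelled filaments | evaluation = fluorescence gain scaled between EC20 and EC100 calcium controls | benchmarks = low control EC20 calcium, high control EC100 calcium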
row,SMILES,activation
1,COc1cccc(/C=N/Nc2nnc(C)n2N)c1O,5.74% (inactive)
2,N#C/C(=C/c1ccc(N2CCOCC2)o1)C(=O)Nc1ccccc1,2.26% (inactive)
3,CC(C)=CCC/C(C)=C/Cc1c(O)ccc(C(=O)/C=C/c2ccc(O)cc2)c1O,563% (active)
4,O=C(O)c1ccc2c(c1)S(=O)(=O)c1ccccc1C2=O,6.82% (inactive)
5,Cc1occc1C(=O)Nc1cccc([N+](=O)[O-])c1,30.8% (active)
6,Cn1cc(/C=C2\SC(=S)N(N3CCOCC3)C2=O)c2ccccc21,12.7% (active)
7,O=C(O)c1ccccc1CSc1nnnn1-c1ccccc1,51.1% (active)
8,NC(=O)c1c(NC(=O)c2ccccc2)sc2c1CCN(Cc1ccccc1)C2,105% (active)
9,COc1ccc(/C=C2\SC(=S)N(CCCC(=O)Nc3ccccc3C(=O)O)C2=O)cc1OC,28.5% (active)
10,CCOC(=O)C1C(=O)NC(SCC(N)=O)=C(C#N)C1c1ccccc1OCC (configuration not stated),2.57% (inactive)
11,CC1(C)CC(CC(=O)Nc2nccs2)(c2ccccc2)CCO1 (configuration not stated),604% (active)
12,COc1ccc(/C=C2\SC(=O)N(CCC(=O)N3CCN(C)CC3)C2=O)cc1,5.35% (inactive)
13,CCNC(=O)/C(C#N)=C/c1c(N2CCN(Cc3ccc4c(c3)OCO4)CC2)nc2c(C)cccn2c1=O,9.67% (inactive)
14,C=CCn1c(=O)c(C(=O)NCCNCC)c(O)c2ccccc21,12.4% (active)
15,O=C(COC(=O)C1CC2C=CC1C2)Nc1cccc(S(=O)(=O)N2CCCCCC2)c1 (configuration not stated),5.75% (inactive)
16,C=CCOc1ccn(C)c(=O)n1,12.1% (active)
17,CCCCN(C(=O)c1ccc2c(c1)OCCO2)c1c(N)n(CCCC)c(=O)[nH]c1=O,3.97% (inactive)
18,CN1CCS/C1=C\C=C1/SC(=S)N(CC(=O)O)C1=O,12.1% (active)
19,CCSC1=N/C(=C\C=C2/Oc3ccccc3N2CC)C(=O)S1,31.9% (active)
20,CCOC(=O)C1CCCN(C(=O)c2cccc(S(=O)(=O)N3CC(C)OC(C)C3)c2)C1 (configuration not stated),-1.51% (inactive)
21,CSc1cccc(NC(=O)c2ccc(Cl)nc2)c1,15.5% (active)
22,O=S(=O)(c1ccccc1Cl)N1CCC(Cc2ccccc2)CC1,10.4% (inactive)
23,N#Cc1c(NC(=O)C2CC=CCC2C(=O)O)sc2c1CCCCCC2 (configuration not stated),6.81% (inactive)
24,CN(C)c1ccc(/C=C2\N=C(C(C)(C)C)OC2=O)cc1,7.46% (inactive)

row,SMILES,activation
1,C=CCN(C(=O)CNS(=O)(=O)c1ccccc1)C(C(=O)NCCOC)c1ccncc1 (configuration not stated),16.9% (active)
2,CCN(c1ccc(N=Cc2c(O)n(Cc3ccc(OC)cc3)c(=O)c3ccccc23)cc1)C(C)C,9.81% (inactive)
3,Cc1cc(=O)n2nc(N3CCCC3C(=O)Nc3ccc(C(C)C)cc3)sc2n1 (configuration not stated),426% (active)
4,CC(=O)n1cc(CO)c2ccccc21,262% (active)
5,COc1cc(OC)cc(C(=O)N(Cc2ccco2)c2c(N)n(Cc3ccccc3)c(=O)[nH]c2=O)c1,7.79% (inactive)
6,CCOc1ccc(N(C)c2ccc(/C=C3/SC(=S)NC3=O)cc2)cc1,20.5% (active)
7,CC1=CC=CN2CC(O)CN=C12 (configuration not stated),25.4% (active)
8,COc1cc(/C=C2/SC(=S)N(CCC(=O)Nc3ccccc3)C2=O)cc(OC)c1OC,1.16% (inactive)
9,Cc1cc(/C=C2\SC(=S)N(Cc3ccco3)C2=O)c(C)n1-c1cccnc1,48.4% (active)
10,CCCNC(=O)Cn1c(=O)/c(=C/c2ccc(-c3ccc([N+](=O)[O-])cc3)o2)s/c1=C\C(=O)C(C)(C)C,29.9% (active)
11,CCC1(CC)C(=O)Nc2ccccc21,5.14% (inactive)
12,O=C(NC(=S)NCC1CCCO1)C(c1ccccc1)c1ccccc1 (configuration not stated),12.2% (active)
13,CC1=CN2C(=N)/C(=C/c3ccc([N+](=O)[O-])o3)C(=O)N=C2S1,14.5% (active)
14,Cn1nc(NC(=O)C2CCC2C(=O)O)c2c(F)cccc21 (configuration not stated),52.9% (active)
15,Cc1ccc(CNC(=O)c2cccc3c2C(=O)c2ccc(N4CCCCC4)cc2S3(=O)=O)cc1,6.7% (inactive)
16,Cn1cc(/C=C/c2cc[n+](C)cc2)c2cc(Cl)ccc21,3.84% (inactive)
17,CC(C)(C)NC(=O)CSc1nnc(-c2ccccn2)n1-c1ccccc1,6.6% (inactive)
18,COc1ccc(OC)c(/C=c2\sc3nc(-c4cccs4)nn3c2=O)c1,9.45% (inactive)
19,Cc1c(N2C(=O)/C(=C\c3ccc(N(C)C)cc3)N(C)C2=S)c(=O)n(-c2ccccc2)n1C,6.77% (inactive)
20,CN(C)/C=C/C(=O)c1ccc(Br)s1,10.5% (inactive)
21,CCN1CCN(Cc2c(O)ccc3c2O/C(=C\c2ccccc2)C3=O)CC1,17.9% (active)
22,O=C1/C(=C/c2ccc(Br)cc2)Oc2cc(O)ccc21,58.7% (active)
23,COc1ccc2nc3ccccc3[n+]([O-])c2c1,13.1% (active)
